Source: ChEMBL document CHEMBL1139138, “Pyrrolidine-constrained phenethylamines: The design of potent, selective, and pharmacologically efficacious dipeptidyl peptidase IV (DPP4) inhibitors from a lead-like screening hit” (Bioorg Med Chem Lett, 2007)

Experiments:
[1] = Half life in rat liver microsome; type: ADME; details: liver microsomes
Method in brief: (§1)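 Stability on incubation with rat or human liver microsomes, expressed as half-life.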

[2] = Half life in human liver microsome; type: ADME; details: liver microsomes; method in brief: as §1
[3] = Cmax in Sprague-Dawley rat at 5 mg/kg, po; type: ADME, organism-based; parameters: dose 5 mg/kg, route oral; details: in vivo
Method in brief: (§2)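 Pharmacokinetics in rat dosed at 5 mg/kg and in dog and monkey dosed at 2.5 mg/kg. Cmax, t1/2 (terminal) and AUC were taken from oral dosing. F is oral bioavailability. Vss is volume of distribution at steady state.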

Prolyl endopeptidase = target: T1, Prolyl endopeptidase (Homo sapiens, UniProt P48147); experiment: Inhibition of human POP
T1 sequence (P48147 whole entry): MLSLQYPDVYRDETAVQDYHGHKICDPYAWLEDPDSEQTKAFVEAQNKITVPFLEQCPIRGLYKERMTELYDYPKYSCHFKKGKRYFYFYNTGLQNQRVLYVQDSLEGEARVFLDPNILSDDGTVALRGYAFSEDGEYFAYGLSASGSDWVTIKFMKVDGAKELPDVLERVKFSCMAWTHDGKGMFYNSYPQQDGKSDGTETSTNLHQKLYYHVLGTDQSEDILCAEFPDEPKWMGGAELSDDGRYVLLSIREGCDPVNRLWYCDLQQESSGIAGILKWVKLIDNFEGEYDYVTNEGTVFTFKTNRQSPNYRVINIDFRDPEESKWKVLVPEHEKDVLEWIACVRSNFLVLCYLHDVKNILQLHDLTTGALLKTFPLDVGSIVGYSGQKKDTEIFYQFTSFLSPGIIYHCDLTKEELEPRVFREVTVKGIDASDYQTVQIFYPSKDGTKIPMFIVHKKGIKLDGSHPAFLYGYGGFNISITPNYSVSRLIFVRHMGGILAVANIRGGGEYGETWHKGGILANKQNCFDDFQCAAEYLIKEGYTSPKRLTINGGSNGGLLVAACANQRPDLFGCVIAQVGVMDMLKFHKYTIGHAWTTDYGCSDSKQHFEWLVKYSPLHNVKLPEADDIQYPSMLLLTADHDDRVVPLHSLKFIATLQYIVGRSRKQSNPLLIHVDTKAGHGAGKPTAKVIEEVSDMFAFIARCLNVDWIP

[4] = Plasma clearance in Sprague-Dawley rat at 5 mg/kg, po; type: ADME, organism-based; parameters: dose 5 mg/kg, route oral; method in brief: as §2
Rattus norvegicus [5] = experiment: Volume of distribution at steady state in Sprague-Dawley rat at 5 mg/kg, po; type: ADME, organism-based; parameters: dose 5 mg/kg, route oral; details: in vivo; method in brief: as §2
Rattus norvegicus [6] = experiment: AUC in Sprague-Dawley rat at 5 mg/kg, po; type: ADME, organism-based, Plasma; parameters: dose 5 mg/kg, route oral; details: in vivo; method in brief: as §2
[7] = Oral bioavailability in Sprague-Dawley rat at 5 mg/kg, po; type: ADME, organism-based; details: in vivo; method in brief: as §2
Prolyl endopeptidase FAP = target: T2, Prolyl endopeptidase FAP (Homo sapiens, UniProt Q12884); experiment: Inhibition of human FAPalpha
T2 sequence (Q12884 whole entry): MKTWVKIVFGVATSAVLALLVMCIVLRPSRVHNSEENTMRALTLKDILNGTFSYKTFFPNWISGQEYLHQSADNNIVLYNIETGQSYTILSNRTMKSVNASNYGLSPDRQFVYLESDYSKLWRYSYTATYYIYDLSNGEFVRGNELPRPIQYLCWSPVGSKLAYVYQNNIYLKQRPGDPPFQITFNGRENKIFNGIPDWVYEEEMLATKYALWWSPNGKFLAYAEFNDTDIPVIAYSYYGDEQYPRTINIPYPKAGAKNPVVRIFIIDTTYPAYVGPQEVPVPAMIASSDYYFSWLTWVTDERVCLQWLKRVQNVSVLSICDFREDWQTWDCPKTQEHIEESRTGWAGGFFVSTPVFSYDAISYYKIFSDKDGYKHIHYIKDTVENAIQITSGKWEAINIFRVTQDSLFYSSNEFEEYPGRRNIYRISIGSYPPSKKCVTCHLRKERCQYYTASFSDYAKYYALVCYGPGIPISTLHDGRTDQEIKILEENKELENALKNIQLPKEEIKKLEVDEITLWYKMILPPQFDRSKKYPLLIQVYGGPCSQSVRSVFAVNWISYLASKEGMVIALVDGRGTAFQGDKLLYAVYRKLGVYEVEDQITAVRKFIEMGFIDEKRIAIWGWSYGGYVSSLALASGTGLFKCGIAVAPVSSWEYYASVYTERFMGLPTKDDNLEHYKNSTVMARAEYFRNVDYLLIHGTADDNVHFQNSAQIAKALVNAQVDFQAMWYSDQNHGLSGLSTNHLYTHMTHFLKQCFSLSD

[8] = Half life in Sprague-Dawley rat at 5 mg/kg, po; type: ADME, organism-based; parameters: dose 5 mg/kg, route oral; details: in vivo; method in brief: as §2

| Compound | half-life [1] [h] | half-life [2] [h] | further results |
| --- | --- | --- | --- |
| Cc1cccc(COC(=O)N2CC(N)C(c3ccc(Cl)cc3Cl)C2)n1 (racemic) | > 3 | > 3 | – |
| NC1CN(c2ccccn2)CC1c1ccc(Cl)cc1Cl (racemic) | > 3 | > 3 | – |
| Cc1ccc(S(=O)(=O)N2CC(N)C(c3ccc(Cl)cc3Cl)C2)cc1 (racemic) | > 3 | > 3 | – |
| NC1CN(c2cc(-c3ccsc3)ncn2)CC1c1cc(F)c(F)cc1Cl (racemic) | > 3 | > 3 | – |
| CC(=O)N1CC(N)C(c2ccc(Cl)cc2Cl)C1 (racemic) | > 3 | > 3 | – |
| NC1CN(c2cc(-c3ccsc3)ncn2)CC1c1ccc(F)cc1Cl (racemic) | > 3 | > 3 | – |
| CS(=O)(=O)c1cccc(-c2cc(N3CC(N)C(c4cc(F)c(F)cc4F)C3)ncn2)c1 (stereo unspecified) | > 3 | > 3 | Cmax [3]: 1810 ng/mL; Ki (Prolyl endopeptidase): > 30 µM; CL/F [4]: 4.33 mL/min/kg; Vdss (Rattus norvegicus [5]): 1.44 L/kg; AUC (Rattus norvegicus [6]): 22000 ng·h/mL; bioavailability [7]: 110%; Ki (Prolyl endopeptidase FAP): > 30 µM; half-life [8]: 3.8 h |
| NC1CN(c2cc(-c3ccsc3)ncn2)CC1c1ccc(Cl)cc1Cl (racemic) | > 3 | > 3 | – |
| CCN(C)C(=O)N1CC(N)C(c2ccc(Cl)cc2Cl)C1 (racemic) | > 3 | > 3 | – |
| COc1ccc(-c2cnc(N3CC(N)C(c4ccc(Cl)cc4Cl)C3)nc2)cc1 (racemic) | > 3 | > 3 | – |
| NC1CN(c2ccccc2)CC1c1ccc(Cl)cc1Cl (racemic) | > 3 | > 3 | – |
| NC1CN(Cc2ccccc2)CC1c1ccc(Cl)cc1Cl (stereo unspecified) | > 3 | > 3 | – |
| NC1CN(c2ncccn2)CC1c1ccc(Cl)cc1Cl (racemic) | > 3 | > 3 | – |
| COc1cccc(CN(C)C(=O)N2CC(N)C(c3ccc(Cl)cc3Cl)C2)c1 (racemic) | > 3 | > 3 | – |
